This sample holds only a part of the variants without activity.

B1: tRNA (parent)
chain: GUUCCGUUGGCGUAAUGGUAACGCGUCUCCCUCCUAAGGAGAAGACUGCGGGUUCGAGUCCCGUACGGAACG

This data set covers variants of B1. As to the kind of experiment: yeast fitness relative to wild type (ratio to wild type); higher = fitter; tRNA-Arg(CCU), competitive growth, 37 C, YPD. In a few lines: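 A pool of Saccharomyces cerevisiae strains, each with a tRNA-Arg(CCU) gene variant at the native genomic locus, was competed in YPD at 37°C for 24 hours across six parallel replicates. The variants had been chemically synthesised at a 3% per-site mutation rate over 69 sites, and gene amplicons before and after competition were read by 100-nucleotide paired-end sequencing. Darwinian fitness relative to wild type rested on changes in genotype frequencies. Genotypes required ≥ 100 starting reads, and estimates < 0.5 were set to 0.5.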
Regarding U19C C27U C46A C62G A69U, the yeast fitness is at most 0.5. In the case of C4A C31U G51A A70G it was at most 0.5; in that of U3C C24A C55A, at most 0.5. In the case of C24U U47C U59C it was 0.684. Turning to U2C C11U C22U A57U, the yeast fitness is at most 0.5. In the case of C22U C33U A43U G52A it was at most 0.5; in that of A14G A36G C66U, 0.606; in that of C27G C29G C46A A65G C66U, at most 0.5.

Consider U3G C11A C34G A45C G52C, for which the yeast fitness came out at 0.546. In the case of A21C G51A it was 0.658. On to U16A U32C A37U C49G, for which the yeast fitness came to 0.516. In the case of U19C A45G it was 1; in that of U26C C30G G41A G56A C60G C62U G68A, at most 0.5. With G18C C62A the figure was at most 0.5.

Consider A20G A37U C60A, for which the yeast fitness was found to be 0.626. In the case of U8A U19G C24G U32A it was at most 0.5; in that of U2A G9A U19C, 1.03. In the case of C29G G44U A65G it was at most 0.5; in that of C4U A15C G17A G18A A36C C55U C66A, at most 0.5. With U3A C33U U59C the figure was at most 0.5. Take A21C A43U C49U G68A: the yeast fitness was at most 0.5. In the case of G51A A65C it was 0.75.

As to C5U C55A A57C, the yeast fitness was at most 0.5. In the case of U7C A42U it was 0.728. With C4U A21C G41U the figure was 0.625.

As for C24G G25C C27A A40C G51A, the yeast fitness was at most 0.5.

As for A15G C61U G67A, the yeast fitness turned out to be 0.549. In the case of C31U A37G it was 0.69; in that of G25A C27G G67C, at most 0.5; in that of U3A A42C, 0.72.

On to U13A A70C, for which the yeast fitness was found to be 1.03. In the case of U19A C55G A57G it was 0.5; in that of G10C C31U A57C C62A A70U, at most 0.5; in that of C22G G39C, 0.823.

For the variant A43G U53C C55U C62U, the yeast fitness is at most 0.5.

On to U13C C62A, for which the yeast fitness was 0.68. With A15C A42G A43G the figure was at most 0.5; with C5G G23C C31U A37C, at most 0.5; with C11G C22G C62U, at most 0.5.

For U3A A21C C24G, the yeast fitness came to 0.507.

On to C11U G41C C60G, for which the yeast fitness was 0.647. In the case of G10C U19G it was 0.552; in that of C11G A20C, 0.615; in that of U13A A21C G52A, at most 0.5. In the case of C4A C11U C27G C33A A43C C46A, the yeast fitness is at most 0.5. With C24U C31U C49U A70U the figure was 0.64; with C22G G25C A37G A65U, 0.576; with C5A A15C C30A A42U C55U C66A, at most 0.5.

Turning to U19C C24U C61U, the yeast fitness turned out to be 0.787. In the case of A37U A43U G48C it was 0.514; in that of U2G A40G, 0.803; in that of C11A C34A G44C A70U, at most 0.5. On to A15G C60A, for which the yeast fitness is 0.687. Consider U8C C27U G48A C49U, for which the yeast fitness came out at 0.686. With C11G U26A U35A the figure was at most 0.5. With C29A C49G the figure was 0.623. With A20U C24U C29G C49G G63C the figure was at most 0.5; with C24G G67U, at most 0.5; with U3C A15G C30A, 0.564. For C31G C61A G67C, the yeast fitness is at most 0.5. With A42U C62U A65C the figure was 0.526. With C29A C30A G50A A70C the figure was at most 0.5; with C11U A21U C61A A70U, at most 0.5. With C30U C34A the figure was 0.806.

For U7C A37C A40C A45U A57C A70U, the yeast fitness is 0.555.

Turning to G12A U32A C46A C66U, the yeast fitness was at most 0.5.

With A21U C24U C27A A37C A40U, the yeast fitness was at most 0.5.

In the case of U13G G23C A43C, the yeast fitness turned out to be 0.584.

As for C34U A42G, the yeast fitness came out at 0.712. With U19A C29G A69C the figure was 0.547; with C4A A20G G44C A45G C55U, at most 0.5. In the case of U13C C49U it was 1.01; in that of A42G U47A C55U A57C, 0.631. In the case of A15C G39A G56A it was at most 0.5; in that of C27U A36C, 0.541; in that of C11A G12C U53G A65U, at most 0.5. Regarding U16G C22G C46G, the yeast fitness turned out to be 0.657. In the case of A42U C61A it was 0.683; in that of C24U G39C C61U, 0.549; in that of U3C U8A A15C C31G C49U A57U, 0.609. In the case of U7G G9A C31G A36G G68C, the yeast fitness is at most 0.5.

Turning to C4G A20G, the yeast fitness was found to be 0.966. With U3C U16G U19A A43C A57U A69C the figure was at most 0.5; with G10A C30U C34U A42G A57C, at most 0.5; with G9A C31A C46A A57G, at most 0.5. In the case of U19C G23A A37C A65G it was at most 0.5; in that of G18C G44A G67U, at most 0.5; in that of C30U G41A, 0.842.

A15G G67A A69U: the yeast fitness was 0.637. With U32C C55U A57C G67A the figure was 0.638; with C4G C34A C66U, at most 0.5; with G9C G68A, 0.763. On to C11U A15G G23A C60A C61U G63C C66U, for which the yeast fitness was at most 0.5. With C4G C5G U8C G23C C29U A45U G68A the figure was 0.59; with C29G C62A, 0.506; with C4U C66G A70U, 0.608. In the case of C11A G58A G68A it was 0.621; in that of G9A A21C G52A G56C C62G C66U, at most 0.5.

In the case of A15U U19A A20G A40U A43U C60G C62U A69G, the yeast fitness was at most 0.5. In the case of C31G A45U it was 0.987; in that of G9A A43C C62G, at most 0.5.

Take A36G A57C: the yeast fitness came to 0.645. In the case of G6A G12C C49G it was at most 0.5; in that of U35C G44A C46G G50C U53A, 0.583. With A14C G17U C27U the figure was 0.647; with U7G A20G A70G, 0.615. In the case of U54A A70G it was 0.702; in that of G6C C27U G51U G67A, at most 0.5; in that of C49G, 0.99.

As to C5U A36C U54A, the yeast fitness is at most 0.5. With A15C G18A C24G the figure was at most 0.5; with U7G U32C A40G, 0.559; with U26C U53C G58A, 0.686. On to G6A C11A G17A U35G U59C, for which the yeast fitness was at most 0.5. Regarding U7G U19C U64C, the yeast fitness stood at 0.954. In the case of C5U A14U C24G it was at most 0.5; in that of C11G C24U A42U A43U C66U, at most 0.5. With C11U A14G C49A the figure was at most 0.5. With U3A A21G C31A G48C the figure was at most 0.5; with C29U C61G, 0.658. Turning to C4U G23C G39C G44A G67A, the yeast fitness is at most 0.5. In the case of C34G A37U C62A it was at most 0.5; in that of A42C G48C, 0.763; in that of G10C C30U G51A G63A, at most 0.5. In the case of G10C C27G G38C G56A it was 0.526.

For G63C C66U, the yeast fitness is 0.666. With C5U A45U G68C the figure was 0.531; with A14G A40C C60U C62G, at most 0.5.

Take U3C C5G C24A: the yeast fitness was at most 0.5.

Take G12A C22U: the yeast fitness was determined as 0.873. In the case of A45G G56C it was 0.604.

For U19A C22U G63C, the yeast fitness is at most 0.5. With C11G U59A C61A the figure was at most 0.5; with U54A C55G A65C, 0.627. In the case of C11A A21C U26G A65G A69C it was 0.525; in that of G6A U8A C11U, at most 0.5; in that of U7G C29A, 0.649.

As to G12A C30U U47A U54C, the yeast fitness was at most 0.5. With G25C C49U G51A C60A A70G the figure was at most 0.5; with U2G G39A G51A, at most 0.5; with C5G C60G A70C, 0.509. With C5A U7C U59A the figure was at most 0.5; with C22U C27G A57C, at most 0.5. For the variant U26C A40U, the yeast fitness amounted to 0.846.

Regarding U35C C49U G63C, the yeast fitness was 0.548. In the case of C4U A36G G39A G67A, the yeast fitness is at most 0.5. With A20G C33A A57G the figure was 0.52. With U7C G12A C31U U47C the figure was at most 0.5; with U3A C29G A57G, at most 0.5; with C11G U64A, 0.623.

For A20C U35G C46U G67U, the yeast fitness was at most 0.5. In the case of A14U U16A it was 0.667; in that of G9C A14G U26A U32G, at most 0.5. With U16G A65G the figure was 0.904; with C55G A70G, 0.673; with C5U A21U C30G C60G A70C, at most 0.5. With C4A C22U G48C the figure was at most 0.5; with C24U U26G U35A C62A, at most 0.5; with C33A A36C, 0.526. In the case of C24U C31G C34G A43U G68C A69G, the yeast fitness was at most 0.5.

For the variant C5U G17A C29U G52C C55G, the yeast fitness was at most 0.5. With C31A C55U the figure was 0.863; with C11U G48A C62A, 0.762; with A14U C30U C46U G52C, at most 0.5. With G10A C24A A43U G48A the figure was at most 0.5; with U3A U7G A14U G25A G41C, at most 0.5.

In the case of A21G G51C, the yeast fitness is 0.647.

These data come from the RNAGym collection of RNA variant scans (doi:10.1126/science.aae0568).
